Experimental findings from paper PMC3483449 (FEBS letters, 2012) are described below.

In general, Kd refers to a measure of binding affinity in units of concentration.

Experiment [1] deals with T1, mouse AA3 (Mus musculus, UniProt Q91XE4).
T1 sequence (Q91XE4 1-318): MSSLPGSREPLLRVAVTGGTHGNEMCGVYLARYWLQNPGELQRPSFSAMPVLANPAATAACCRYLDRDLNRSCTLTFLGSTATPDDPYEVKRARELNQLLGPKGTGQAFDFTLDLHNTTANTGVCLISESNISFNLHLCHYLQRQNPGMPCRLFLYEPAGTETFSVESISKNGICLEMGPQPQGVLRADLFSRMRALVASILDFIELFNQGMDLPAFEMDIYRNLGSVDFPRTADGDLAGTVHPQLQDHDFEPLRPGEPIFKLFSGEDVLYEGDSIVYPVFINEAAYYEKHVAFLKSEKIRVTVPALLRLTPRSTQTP
In words: Inhibition of Co2+-dependent endopeptidase activity of AA3. Particulars: 1 mg/ml Pefabloc SC. Type of experiment: biochemical. The gist of the method: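 Cleavage reaction with N-terminally Strep(II)-tagged mouse AA3 (E. coli-expressed, Streptactin-purified): 3 µM enzyme plus 1 mM peptide or 0.1 mM His-tagged HCV core protein (aa 1–177) in 50 mM Tris-HCl pH 7.5 with 1 mM CoCl2, incubated 18 h at 37°C. Products were diluted to 50 µM peptide, then analysed by reverse-phase HPLC with UV and on-line ionspray triple-quadrupole MS. Cleavage sites were assigned from masses.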

For experiment [2], the target named is T1, mouse AA3. In words: Peptide cleavage catalyzed by AA3. Particulars: 3 μM AA3, 1 mM peptide or 0.1 mM HCVCP, 50 mM Tris-HCl pH 7.5, 1 mM CoCl2, 18 h, 37°C; LC-MS. Type of experiment: biochemical. The procedure, abridged:
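Recombinant mouse AA3 (N-terminal Strep(II) tag, expressed in E. coli, Streptactin-purified) was incubated with N-acetylated or free peptides, or with His-tagged HCV core aa 1–177 (genotype 1). Aliquots were diluted in water to 50 μM peptide, then run by reverse-phase HPLC (0.1% formic acid, 0–100% acetonitrile over 60 min) with UV and triple-quadrupole ESI-MS detection (m/z 300–2000). Cleavage sites were assigned from fragment masses.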

Experiment [3] concerns the target T2, mouse aminoacylase 3 (mouse, UniProt Q91XE4 1-318).
T2 sequence (looked up): T1 sequence (Q91XE4 1-318)
The experiment can be described thus: SPR.

In the case of `Cl.NCCc1ccc(S(=O)(=O)F)cc1` [Pefabloc SC], the “Inhibition of Co2+-dependent endopeptidase activity of AA3” value in experiment [1] is given as ~ 50%.
Turning to casein, the “Hydrolysis (cleavage) by AA3” value in experiment [2] is “not hydrolyzed”.
Still for that read-out and setting: with “insulin B chain: standard protease substrate” the entry was “not hydrolyzed”.
Molecule STLPKPQRKTKRNTIRRPQDVKFPGG [HCVCP-long peptide (aa. 2-27)] yielded a dissociation constant (Kd) in experiment [3] of 142 ± 11 µM.
